Results published in ChEMBL document CHEMBL4513216, “Probing the Open Global Health Chemical Diversity Library for Multistage-Active Starting Points for Next-Generation Antimalarials” (ACS Infect Dis, 2020).

Test: Toxicity liver stage against HepG2, at 10uM
Type: cell-based
Set-up: test concentration 10 uM, cell line HepG2-A16-CD81EGFP
Conditions: human, HepG2-A16-CD81EGFP cells; read-out: INHIBITION
How it was run: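 Uninfected HepG2-A16-CD81EGFP cells, 3 × 10^3 per well, 1536-well, plated on prespotted compound at 10 μM final, parasite-free screening media added to match infected plates; puromycin 10 μM positive, DMSO 0.5% negative; run in parallel with 48 h PbLuc assay at 37 °C, 5% CO2; viability by CellTiter-Glo luminescence, normalized to controls.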

Row | SMILES | cytotoxicity at 10 µM [%]
1 | O=C1CCC(=O)c2oc3ccccc3c2N1 | 4.34
2 | Cc1cccc(O[C@H]2COCCN(C3CCC3)C2)n1 | -4.81
3 | CN1CCOC[C@H]1c1nc(-c2ccccc2)c[nH]1 | -7.24
4 | COc1ccc(-c2noc([C@@H](C)NC(=O)NC(C)(C)C)c2C(=O)O)cc1 | -1.63
5 | COc1ccc(CN2C[C@H]3CN(C(=O)c4ccno4)CCN3C2=O)cc1 | -4.23
6 | CN1[C@@H](CCC(=O)NCc2ccc(F)cc2)CNC(=O)[C@H]2NCC[C@H]21 | 7.6
7 | Cc1cccc(CNC[C@H]2Cn3cc(-c4ccccc4)nc3CO2)n1 | -2.59
8 | CC(C)c1sc(Cl)nc1C(=O)NCc1ccncc1 | 0.649
9 | Cn1c(-c2ccccc2)nn(CCNS(=O)(=O)c2ccccc2Cl)c1=O | -2.85
10 | O=C(Nc1cnccn1)[C@@H]1COC[C@H]2CN(c3ncc(F)cn3)C[C@H]21 | -11.7
11 | CN(Cc1ccncc1)C1CCC[C@@H]2CN(c3ncccn3)C[C@H]12 (some centres not stated) | -3.21
12 | Cn1cnc2c1C(C(=O)N1CCCC1)N(S(C)(=O)=O)CC2 (configuration not stated) | 6.22
13 | O=C1NCCO[C@H]2CN(C(=O)CCc3ccc(Cl)cc3)CC[C@@H]12 | 11.1
14 | O=C([C@@H]1CC[C@@H]2[C@@H](CCN2Cc2ccncc2)O1)N1CCCCO1 | -3.75
15 | COCCC(=O)N1CCC2(CCCN2Cc2ccccc2)C1 (configuration not stated) | 10.4
16 | CC(C)OCCCNC(=O)CC1(Cn2cnnn2)CCCCC1 | 9.18
17 | O=c1[nH]c2c(c(=O)n1C1CCCCC1)CCC2Nc1ccccc1 (configuration not stated) | 0.795
18 | Cn1nc(C(=O)NN2CCOCC2)c(Cl)c1C(F)(F)F | 2.99
19 | Cn1nc(C(=O)NC2CCCC2)cc1NC(=O)C1CC1 | 0.754
20 | CSc1ncnc(NCc2ccccc2F)c1C#N | 1.67
21 | CCC(=O)NCCNC(=O)c1nn(C)c(C)c1Cl | 5.05
22 | CC1CCCN(C(=O)c2ccc(-c3ccco3)o2)C1 (configuration not stated) | 4.23
23 | CN1CCCCC(C2CCN(S(=O)(=O)c3cn(C)cn3)CC2)C1=O (configuration not stated) | 3.13

Row | SMILES | cytotoxicity at 10 µM [%]
24 | Cc1nn(C)c(C)c1-c1cnc(CC2CCNC2)cn1 (configuration not stated) | -8.41
25 | CNc1cc(C(=O)N2CCOC(C(=O)NC3CCCC3)C2)ccn1 (configuration not stated) | 8.16
26 | CO[C@H]1CN(S(=O)(=O)c2ccc(F)cc2)C[C@@]12CCCO2 | 13.2
27 | Cc1sc2c(C3CCCN(S(C)(=O)=O)C3)nc(C)n2c1C (configuration not stated) | -33
28 | c1cncc(CN2CCCC(c3nnc(-c4cnccn4)o3)C2)c1 (configuration not stated) | -7.36
29 | O=C(c1cc(C2CCCCN2C(=O)C2CCC2)n[nH]1)N1CCOCC1 (configuration not stated) | -14
30 | COCC(=O)N1CCC(c2n[nH]c3nccnc23)CC1 | -8.38
31 | O=C(CCNc1ccc(Br)cn1)NCc1ccncc1 | -0.222
32 | CC(C(=O)N(Cc1ccc(C#N)cc1)CC(F)(F)F)S(C)(=O)=O (configuration not stated) | -2.6
33 | Cc1c(C(=O)N(C)CC(F)(F)F)nnn1-c1ccccc1Cl | -1.58
34 | CC(NS(=O)(=O)N(C)C)c1cccc(-n2cccn2)c1 (configuration not stated) | -1.46
35 | O=C(NCC(O)c1cccc(F)c1)c1sccc1OC(F)F (configuration not stated) | 0.547
36 | O=C1CC(N(C(=O)Cc2csc(-c3ccccc3)n2)C2CC2)C(=O)N1 (configuration not stated) | 3.51
37 | CC(C)Cn1cnc(S(=O)(=O)Nc2cccnc2-n2cccn2)c1 | -1.75
38 | CCc1noc(C(C)N2CCC(NS(=O)(=O)c3ccccc3)CC2)n1 (configuration not stated) | 7.87
39 | NC(=O)C(NCc1ccc(Cl)s1)c1ccccc1 (configuration not stated) | 2.8
40 | Cc1ccc(-c2cc(CNC(=O)NC3CCCCNC3=O)on2)cc1 (configuration not stated) | -145
41 | Cc1cc(C(=O)N2CCNC(=O)C2)c(C)n1CC(F)(F)F | 0.962
42 | CC(C)(C)C1CCC(O)(CNC(=O)CCS(C)(=O)=O)CC1 (configuration not stated) | 6.51
43 | CC(NC(=O)N1CCCCCC1)c1ccc(S(N)(=O)=O)cc1 (configuration not stated) | -6.06
44 | O=C(NC1CCS(=O)(=O)c2ccccc21)c1sccc1C1CC1 (configuration not stated) | 3.63
45 | Cc1ccc(S(=O)(=O)N2CC(C)Oc3ncccc32)c(F)c1 (configuration not stated) | 3.43
46 | CC(C)c1nc(C2CCCN(c3ncccn3)C2)no1 (configuration not stated) | 12.4

Row | SMILES | cytotoxicity at 10 µM [%]
47 | CS(=O)(=O)NC1CCN(C(=O)c2ccc(F)cc2)CC1 | 2.3
48 | O=C(NCC(O)COc1ccccc1)C1(c2ccc(F)cc2)CC1 (configuration not stated) | 1.3
49 | c1cc(-c2noc(-c3cc(C4CC4)on3)n2)cc(N2CCCCC2)n1 | 4.64
50 | CCCNC(=O)CN1CCN(c2nc(CC)ns2)CC1 | -3.53
51 | COc1ccc(NC(=O)NC(C)c2nc[nH]n2)cc1Cl (configuration not stated) | 0.0264
52 | CN(C)C(=O)CCS(=O)(=O)Cc1coc(-c2ccc(F)cc2)n1 | -2.26
53 | CCSc1cc(C(=O)NCCNC(=O)N(C)C)ccn1 | -3.63
54 | Cc1cc(NC(=O)C(c2cccc(F)c2)N2CCOCC2)sn1 (configuration not stated) | -3.98
55 | CN(Cc1cnn(C)c1)C(=O)NCC1CCS(=O)(=O)C1 (configuration not stated) | 10.3
56 | Cc1n[nH]c(C2CN(C(=O)CCCn3cccn3)CCO2)n1 (configuration not stated) | -0.138
57 | N#CC1(C(=O)NCc2ccc(F)cc2)CCCC1 | 7.57
58 | COc1ccnc(NC(=O)c2cnccn2)c1 | 7.97
59 | COCCN1CC(C(=O)Nc2ccc3c(c2)CCC(=O)N3C)CC1=O (configuration not stated) | 6.18
60 | CCC1CN(CC(=O)NCCOC)CCO1 (configuration not stated) | -12.9
61 | O=C(CNc1cc(Br)ccc1Br)NC1CCS(=O)(=O)C1 (configuration not stated) | -5.88
62 | CCN(CC)C(=O)c1ccc(CNc2ncc(C#N)cc2Cl)cc1 | 5.87
63 | CC(C)CCNc1nnc(C(C)C)s1 | -10.6
64 | CN(C)S(=O)(=O)NCC1CCN(Cc2ccccc2F)CC1 | -0.768
65 | CC1CCN(C(=O)C(C)N2CCN(c3nccs3)CC2)CC1 (configuration not stated) | 0.583
66 | CC(=O)N1CCN(C(=O)CNc2ccc3sccc3c2)CC1 | 0.335
67 | CCN(Cc1cnn(C)c1)C(=O)c1ccccc1O | 1.89
68 | O=C(NCCc1nncn1C1CC1)c1cc2ccccn2c1 | -1.87
69 | CN(CC(=O)NC(C)(C#N)C1CC1)Cc1nc2ccccc2n1C (configuration not stated) | -3.72

Row | SMILES | cytotoxicity at 10 µM [%]
70 | O=C(CSc1nnc[nH]1)NCc1sccc1Br | 0.388
71 | Cc1ccc2nc(NCCN3CCOCC3)n(C)c(=O)c2c1 | 9.26
72 | N#Cc1ccc(N2CCN(c3ccc4nncn4n3)CC2)nc1 | -13.3
73 | COc1ccc(F)c(NCc2ccc(C(=O)N(C)C)[nH]2)c1 | 7.31
74 | Cc1ccc(NC(=O)NC(C)C(=O)N2CCS(=O)(=O)CC2)cc1 (configuration not stated) | -5.1
75 | Cc1n[nH]c(C2CN(CC(=O)NCCc3ccsc3)CCO2)n1 (configuration not stated) | -0.524
76 | CCn1cncc1-c1nc2c([nH]1)CC(C)(C)CNC2=O | 7.51
77 | Cc1ccsc1[C@@H]1CCN(C(=O)Cc2ccc(O)cc2)C[C@H]1O | -2.59
78 | CC(C)C(=O)N1CCN(C(=O)c2cc(Cl)no2)[C@H]2CS(=O)(=O)C[C@H]21 | 8.48
79 | CCC(C)N(Cc1ccsc1)C(=O)c1ccc2[nH]nnc2c1 (configuration not stated) | 13.3
80 | Cc1ccc(C(=O)N2CCc3ncccc3C2)cc1N1CCNC1=O | -4.33
81 | c1cnnc(-c2noc(COCC3CCCO3)n2)c1 (configuration not stated) | 2.66
82 | Cn1c(Cn2ccnc2)nnc1C1CCN(C(=O)c2ccncc2)CC1 | -106
83 | CCc1ccccc1CN1CCN(Cc2ncc[nH]2)[C@H]2CS(=O)(=O)C[C@H]21 | 2.03
84 | CC1=C(C(=O)NCCc2n[nH]c3c2CCCC3)C(C)NC(=O)N1 (configuration not stated) | -3.51
85 | CCN(C(=O)c1c(Cl)cnn1CC)C(C)C(N)=O (configuration not stated) | -16.1
86 | CCCc1nc(C(=O)NCc2cccnc2-n2cncn2)cs1 | -148
87 | c1cncc(NCCNC2CCSCC2)c1 | -0.307
88 | CN1CCN(S(=O)(=O)NCC2COc3ccccc3C2)CC1 (configuration not stated) | -3.33
89 | CCCn1ncnc1C(C)NC(=O)C1CCN(C(C)C)CC1 (configuration not stated) | -139
90 | COC(=O)c1ccc2ccn(CC3CCCCO3)c(=O)c2c1 (configuration not stated) | -0.551
91 | CN1CCCN(C(=O)c2cnc(C(C)(C)C)nc2O)CC1 | -0.0816
92 | CN(Cc1cc(-c2ccncc2)no1)Cc1nccn1C | 0.884

Row | SMILES | cytotoxicity at 10 µM [%]
93 | CN(C)CCNc1cc(-c2ccc[nH]c2=O)c2cc[nH]c2n1 | 9.26
94 | CC(C)N1CCCC(CN(C)c2ccc(Cn3ccnc3)cn2)C1 (configuration not stated) | -127
95 | CC[C@H]1CN(C(=O)CCn2c(C)cccc2=O)CC[C@@]1(C)O | 8.51
96 | O=C(O)c1cc(-c2cccnc2)cc(S(=O)(=O)N2CCCCCC2)c1 | -2.88
97 | CC(C)(C)c1ncc2c(n1)CN(C(=O)c1ccncc1)C2 | -12.5
98 | Cn1c(Cn2ccnc2)nnc1C1CCN(Cc2cccnc2N)CC1 | -8.37
99 | CN1CCN(C2CCN(CCOc3ccccc3F)CC2)C1=O | 0.174
100 | Cc1nccn1C1CCCN(C(=O)c2ccc(N(C)C)nn2)C1 (configuration not stated) | -17.7
101 | CCOc1ncccc1NC(=O)N1CCN(CC(=O)NC)CC1 | -2.66
102 | COc1ncccc1CNC(=O)c1cc(Cl)ccn1 | -7.51
103 | CC(Cc1ccco1)NC(=O)Nc1ccc(N(C)C)nc1 (configuration not stated) | -7.22
104 | CCOCCN1CCN(Cc2csc(-c3cnn(C)c3)n2)CC1 | -4.95
105 | Cc1ccc(C(=O)Nc2cc(C(C)C)n[nH]2)cn1 | 55.8
106 | NC(=O)C1CN(C(=O)Nc2ccccc2N2CCCCCC2)CCO1 (configuration not stated) | -6.31
107 | Cc1ccc(CN[C@@H]2COC[C@H]2Cc2cc(C)no2)cc1 | -23.2
108 | c1csc(CN2CCC3(COCCN(CC4CC4)C3)C2)n1 (configuration not stated) | 1.44
109 | COCCNC(=O)c1cc(-c2cc[nH]n2)n2ccccc12 | 10.4
110 | O=C1CC2(CCN(Cc3ccccn3)C2)CN1c1cccnc1 (configuration not stated) | -8.75
111 | COc1ccc(C(NCc2ccc(C#N)cc2)C2CC2)cc1 (configuration not stated) | 7.18
112 | CCc1nccn1CC(=O)N1C[C@@H]2CC[C@H]1CN(c1ncccn1)C2 | -7.9
